Screens (PubChem)
SENP6 block: SENP6 protease inhibition. Q9GZR1. Recombinant SENP6 catalytic domain, aminoluciferin luminescence. inhibition, % at 10 µM. 1.8% of 330,000 active. AID 2599;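 active = inhibition above about 50% at the single tested dose, limit read from the data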
Target sequence (Q9GZR1 628-1112 limits assumed): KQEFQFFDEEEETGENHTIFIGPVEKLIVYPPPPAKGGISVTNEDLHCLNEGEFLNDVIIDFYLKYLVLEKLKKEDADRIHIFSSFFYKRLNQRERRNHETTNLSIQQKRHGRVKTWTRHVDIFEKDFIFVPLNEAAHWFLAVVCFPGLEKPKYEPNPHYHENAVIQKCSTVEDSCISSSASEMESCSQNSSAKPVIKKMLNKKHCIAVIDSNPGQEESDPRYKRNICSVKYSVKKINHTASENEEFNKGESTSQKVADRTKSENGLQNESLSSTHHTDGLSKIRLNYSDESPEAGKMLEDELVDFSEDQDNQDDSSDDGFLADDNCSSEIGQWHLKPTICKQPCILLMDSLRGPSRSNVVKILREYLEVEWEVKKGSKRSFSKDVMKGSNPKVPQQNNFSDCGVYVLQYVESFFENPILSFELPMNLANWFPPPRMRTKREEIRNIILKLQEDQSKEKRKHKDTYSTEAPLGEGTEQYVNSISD
SENP8 block-1: blocks the human protease SENP8 | Q96LD8 | purified SENP8, Z-RLRGG-aminoluciferin cleavage, luminescence | inhibition, % at 10 µM | 1.2% of 330,000 active | AID 2540; in the data active = inhibition above about 50%
SENP7 block: blocks the human protease SENP7; recombinant SENP7, Z-RLRGG-aminoluciferin luminescence, 40 min; Q9BQF6; 1.5% of 330,000 active; inhibition, % at 5 µM;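 active = inhibition above about 50% at the single test dose, limit read from the data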
SENP8 block-2: blocks human SENP8 cleavage of Nedd8 substrate; recombinant SENP8, Nedd8 substrate fluorescence; inhibition, % at 20 µM; 0.64% of 360,000 active; AID 602440; in the data active = inhibition mostly above about 40%, no sharp cut-off; inactive = mostly below about 27%
SENP1 FRET inh: inhibitors of human SENP1 SUMO protease catalytic domain. Q9P0U3. recombinant SENP1 catalytic domain, CyPet-SUMO1-YPet FRET cleavage. inhibition, % at 10 µM. 0.21% of 360,000 active. AID 624204;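 active = inhibition at least 30% at 10 µM, raw YFP signal under a set limit, fluorescence ratio 0.5 to 1.5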
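Test system: recombinant human SENP1 catalytic domain, His6-tagged / Medium: pH 8 Tris buffer with EDTA, NaCl, BME, BSA, NP40, catalase / Also added: SUMO1 FRET substrate flanked by Cypet and Ypet, 25 nM / Times: 50 min reaction at room temperature / Signal: FRET, CFP and YFP emission / Control set: no-enzyme low control and enzyme-plus-DMSO high control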
SENP8 inh conf: SENP8 (human) inhibition, single concentration confirmation | purified SENP8, Nedd8-AMC/pro-Nedd8 cleavage fluorescence, 30 min | 15% of 1,400 active | shares compounds with SENP8 block-2 | inhibition, % at 25 µM; in the data active = inhibition mostly above about 39%, no sharp cut-off; inactive = mostly below about 34%
Numbers stand for hits; i = inactive; nt = no result given. Rows were chosen to be rich in hits. Some 2.5% of all compounds tested hit in one or more screens of this group.

SMILES	SENP6 block	SENP8 block-1	SENP7 block	SENP8 block-2	SENP1 FRET inh	SENP8 inh conf
O=C(Nc1ccc(S(=O)(=O)NCc2ccccc2)cc1)c1ccc(Br)o1	i	i	i	i	i	nt
COc1ccc(-c2ccc(C(c3c(C)[nH][nH]c3=O)c3c(C)[nH][nH]c3=O)o2)c([N+](=O)[O-])c1	i	i	i	38	i	i
CCOC(=O)c1c(-c2cccc([N+](=O)[O-])c2)csc1NC(=O)CCCOc1ccccc1OC	nt	nt	nt	45	i	i
O=C(NCc1ccccc1)C1CC(=O)N(c2ccc(OCC(=O)N3CCOCC3)cc2)C1 (centres undefined)	i	i	i	i	i	nt
CC(C)(C)c1cc(C(=O)NNc2cccc(Cl)c2)n(Cc2ccccc2)n1	i	i	i	43	i	i
Cc1ccn(CC(=O)NC2CC(C)(C)Cc3c2cnn3-c2ccc(F)cc2)n1 (centres undefined)	i	i	i	i	i	nt
Cc1ccc(Cl)cc1NC(=O)c1cc(S(=O)(=O)N2CCOCC2)cn1C	i	i	i	i	i	nt
CCCCCCN1C=CC(=C/C=C(\C#N)C(=O)OCC)C=C1	i	i	i	36	i	i
O=[N+]([O-])c1ccc(Cl)cc1Sc1cccc2cccnc12	i	i	i	41.9	i	i
O=C(O)CCN1C(=O)/C(=C\c2ccncc2)SC1=S	i	i	i	i	i	nt
COC(=O)c1ccc(NC(=O)C2CCCN2S(=O)(=O)c2ccc(C)cc2)cc1 (centres undefined)	i	i	i	i	i	nt
CC1(C)CC(=O)c2c(O)cc(OCC(=O)NCCc3ccc(S(N)(=O)=O)cc3)cc2O1	i	i	i	i	i	nt
COc1ccc(-c2oc3cc(OC(C)=O)cc(OC(C)=O)c3c(=O)c2OC)cc1	nt	nt	nt	i	i	nt
O=C(NNC(=O)c1cnccn1)c1cccc([N+](=O)[O-])c1	i	i	i	i	i	nt
CCOc1ccc(CCNC(=O)C(C)N2C(=O)CC(C)(C)Sc3ccccc32)cc1 (centres undefined)	i	i	i	i	i	nt
CN(C)S(=O)(=O)c1cccc(NC(=O)CCNC(=O)Nc2ccccc2)c1	i	i	i	42	i	i
N#C/C(=N\Nc1ccc(S(=O)(=O)N2CCCCCC2)cc1)C(N)=S	i	i	i	i	i	nt
Cc1ccc(NC(=O)CN(C)C(=O)C2CC(=O)N(Cc3ccccc3)C2)cc1 (centres undefined)	i	i	i	i	i	nt
COc1cc(NC2c3ccccc3C(=O)N2Cc2ccc3c(c2)OCO3)cc(OC)c1 (centres undefined)	i	i	i	i	i	nt
COc1ccc(CN(C)C(=O)C2CSC3(C)CCC(=O)N23)c(OC)c1 (centres undefined)	nt	nt	nt	i	i	nt
Nc1nonc1OCCN1CCN(c2ccc([N+](=O)[O-])c3cccnc23)CC1	i	i	i	47	i	i
Cc1ccc(C(=O)NN2C(=O)C3C4c5ccccc5C(c5ccccc54)C3C2=O)cc1 (centres undefined)	i	i	i	45.2	i	i
CN(C)c1ccc(N2CN=C3SCC(=O)N3C2)cc1	i	i	i	52	i	i
CCCn1c(=C(C#N)C#N)s/c(=C2\C=Cc3ccccc3N2CC)c1=O	nt	nt	nt	52	i	i
COC(=O)[C@]1(C)N[C@H](CN(C)C(=O)Nc2ccc(C(F)(F)F)cc2)[C@@H]2C(=O)N(C)C(=O)[C@@H]21	i	i	i	i	i	nt
SMILES	SENP6 block	SENP8 block-1	SENP7 block	SENP8 block-2	SENP1 FRET inh	SENP8 inh conf
CCN1C(=O)[C@H]2[C@@H](c3ccc(C(F)(F)F)cc3)N[C@]3(CCCN(CC4CCCCC4)C3=O)[C@H]2C1=O	nt	nt	nt	i	i	nt
Cc1cccc(N(C)C(=O)c2cc(S(=O)(=O)N3CCc4ccccc43)cn2C)c1	i	i	i	46	i	i
Cc1cc(C)c2c(=O)cc(C(=O)NCc3ccccc3)oc2c1	i	i	i	i	i	nt
CCc1nc2c(OCC=C(C)C)cccn2c1N(C)C(=O)c1ccc(OC)cc1	nt	nt	nt	43	i	i
O=C(CCCN1C(=O)/C(=C\c2ccccc2)SC1=S)N1CCOCC1	i	i	i	i	i	nt
Clc1ccc(-n2cc(COCc3ccccc3)nn2)cc1	i	i	i	i	i	nt
[O-]C1=N/[N+](=C/c2ccccc2Cl)CC1	i	i	i	50.2	i	i
CNC(=S)N/N=C/c1ccc(-c2ccc(Cl)c([N+](=O)[O-])c2)o1	i	i	i	33	i	i
C=C(C)Cn1c(NCCOC)nc2c1c(=O)[nH]c(=O)n2C	i	i	i	40	i	i
C/C(=C1/C(=O)N(c2ccc([N+](=O)[O-])cc2)N=C1c1ccccc1)N(C)C	i	i	i	nt	nt	nt
COc1ccc(-c2nnc(SC)nc2-c2ccc(OC)c([N+](=O)[O-])c2)cc1[N+](=O)[O-]	i	i	i	49	i	i
